Data published in ChEMBL document CHEMBL1147862, “Studies on synthesis and pharmacological activities of 3,6-disubstituted-1,2,4-triazolo[3,4-b]-1,3,4-thiadiazoles and their dihydro analogues” (2007).

Columns and labels:
Format in all cases: functional
[1] = tested on: Aspergillus niger; assay: Antifungal activity against Aspergillus niger at 30 ug/ml by paper disc method; conditions: read-out: IZ
[2] = tested on: Rattus norvegicus; assay: Antiinflammatory activity in Wistar Albino rat assessed as inhibition of carrageenan-induced paw oedema at 20 mg/kg after 4 hrs relative to control
Method in brief: (§1)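 Wistar albino rats, 150–200 g, six per group, dosed orally with a 20 mg/kg suspension; control gets 0.1 ml 1% gum acacia. After 30 min, 0.1 ml 1% carrageenan in saline is injected subplantar into the right hind paw. Paw volume is read by plethysmograph at 0–4 h. Inhibition = 100(1 − Vtest/Vcontrol) on mean volume increase.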

[3] = tested on: Rattus norvegicus; assay: Antiinflammatory activity in Wistar Albino rat assessed as inhibition of carrageenan-induced paw oedema at 20 mg/kg after 1 hr relative to control; method in brief: as §1
[4] = tested on: Aspergillus niger; assay: Antifungal activity against Aspergillus niger at 10 ug/ml by paper disc method; conditions: read-out: IZ
[5] = tested on: Staphylococcus aureus; assay: Antibacterial activity against Staphylococcus aureus at 20 ug/ml by agar plate diffusion technique; conditions: read-out: IZ
[6] = tested on: Mus musculus; assay: Analgesic activity in Swiss mouse assessed as increase in reaction time at 20 mg/kg, po after 90 mins by Eddy's hot plate technique
Method in brief: (§2)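 Swiss mice of either sex, 25–35 g, placed one at a time on a hot plate held at 55 °C. End point is paw licking or jumping, whichever comes first, with a 15 s cut-off to avoid paw injury. Reaction time is recorded and reported as percent increase in reaction time.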

[7] = tested on: Staphylococcus aureus; assay: Antibacterial activity against Staphylococcus aureus at 10 ug/ml by agar plate diffusion technique; conditions: read-out: IZ
[8] = tested on: Staphylococcus aureus; assay: Antibacterial activity against Staphylococcus aureus at 30 ug/ml by agar plate diffusion technique; conditions: read-out: IZ
[9] = tested on: Pseudomonas aeruginosa; assay: Antibacterial activity against Pseudomonas aeruginosa at 10 ug/ml by agar plate diffusion technique; conditions: read-out: IZ
[10] = tested on: Pseudomonas aeruginosa; assay: Antibacterial activity against Pseudomonas aeruginosa at 20 ug/ml by agar plate diffusion technique; conditions: read-out: IZ
[11] = tested on: Rattus norvegicus; assay: Antiinflammatory activity in Wistar Albino rat assessed as inhibition of carrageenan-induced paw oedema at 20 mg/kg after 3 hrs relative to control; method in brief: as §1
[12] = tested on: Escherichia coli; assay: Antibacterial activity against Escherichia coli at 30 ug/ml by agar plate diffusion technique; conditions: read-out: IZ
[13] = tested on: Pseudomonas aeruginosa; assay: Antibacterial activity against Pseudomonas aeruginosa at 30 ug/ml by agar plate diffusion technique; conditions: read-out: IZ
[14] = tested on: Mus musculus; assay: Analgesic activity in Swiss mouse assessed as increase in reaction time at 20 mg/kg, po after 60 mins by Eddy's hot plate technique; method in brief: as §2
[15] = tested on: Candida albicans; assay: Antifungal activity against Candida albicans at 10 ug/ml by paper disc method; conditions: read-out: IZ
[16] = tested on: Escherichia coli; assay: Antibacterial activity against Escherichia coli at 10 ug/ml by agar plate diffusion technique; conditions: read-out: IZ
[17] = tested on: Mus musculus; assay: Analgesic activity in Swiss mouse assessed as increase in reaction time at 20 mg/kg, po after 30 mins by Eddy's hot plate technique; method in brief: as §2
[18] = tested on: Aspergillus niger; assay: Antifungal activity against Aspergillus niger at 20 ug/ml by paper disc method; conditions: read-out: IZ
[19] = tested on: Candida albicans; assay: Antifungal activity against Candida albicans at 30 ug/ml by paper disc method; conditions: read-out: IZ
[20] = tested on: Bacillus subtilis; assay: Antibacterial activity against Bacillus subtilis at 10 ug/ml by agar plate diffusion technique; conditions: read-out: IZ
[21] = tested on: Escherichia coli; assay: Antibacterial activity against Escherichia coli at 20 ug/ml by agar plate diffusion technique; conditions: read-out: IZ
[22] = tested on: Candida albicans; assay: Antifungal activity against Candida albicans at 20 ug/ml by paper disc method; conditions: read-out: IZ
[23] = tested on: Rattus norvegicus; assay: Antiinflammatory activity in Wistar Albino rat assessed as inhibition of carrageenan-induced paw oedema at 20 mg/kg after 2 hrs relative to control; method in brief: as §1
[24] = tested on: Bacillus subtilis; assay: Antibacterial activity against Bacillus subtilis at 20 ug/ml by agar plate diffusion technique; conditions: read-out: IZ
[25] = tested on: Bacillus subtilis; assay: Antibacterial activity against Bacillus subtilis at 30 ug/ml by agar plate diffusion technique; conditions: read-out: IZ

| SMILES | zone of inhibition at 30 µg/mL [1] | inhibition in vivo at 20 mg/kg [2] | inhibition in vivo at 20 mg/kg [3] | zone of inhibition at 10 µg/mL [4] | zone of inhibition at 20 µg/mL [5] | Activity [6] | zone of inhibition at 10 µg/mL [7] | zone of inhibition at 30 µg/mL [8] | zone of inhibition at 10 µg/mL [9] | zone of inhibition at 20 µg/mL [10] | inhibition in vivo at 20 mg/kg [11] | zone of inhibition at 30 µg/mL [12] | zone of inhibition at 30 µg/mL [13] | Activity [14] | zone of inhibition at 10 µg/mL [15] | zone of inhibition at 10 µg/mL [16] | Activity [17] | zone of inhibition at 20 µg/mL [18] | zone of inhibition at 30 µg/mL [19] | zone of inhibition at 10 µg/mL [20] | other results |
| --- | --- | --- | --- | --- | --- | --- | --- | --- | --- | --- | --- | --- | --- | --- | --- | --- | --- | --- | --- | --- | --- |
| Cc1occc1-c1nnc2sc(Cc3c[nH]c4ccccc34)nn12 | 13.2 mm | 30% | 16% | 5.6 mm | 8.19 mm | 35.33% | 5.12 mm | 13.5 mm | 4.85 mm | 8.9 mm | 26.5% | 13.6 mm | 13.5 mm | 22.22% | 5.38 mm | 5.78 mm | 6.66% | 8.74 mm | 12.7 mm | 5.67 mm | zone of inhibition at 20 µg/mL [21]: 9.18 mm; zone of inhibition at 20 µg/mL [22]: 9.3 mm; inhibition in vivo at 20 mg/kg [23]: 21.5%; zone of inhibition at 20 µg/mL [24]: 8.75 mm; zone of inhibition at 30 µg/mL [25]: 13.8 mm |
| Cc1occc1-c1nnc2sc(-c3ccnc(Cl)c3)nn12 | 20.7 mm | 27.1% | 10.1% | 7.38 mm | 14.7 mm | 20.34% | 7.82 mm | 19.2 mm | 7.79 mm | 13.8 mm | 24.1% | 20.2 mm | 20.6 mm | 11.35% | 7.26 mm | 7.48 mm | 6.04% | 14.3 mm | 21.9 mm | 7.82 mm | zone of inhibition at 20 µg/mL [21]: 14.8 mm; zone of inhibition at 20 µg/mL [22]: 14 mm; inhibition in vivo at 20 mg/kg [23]: 15.3%; zone of inhibition at 20 µg/mL [24]: 14.6 mm; zone of inhibition at 30 µg/mL [25]: 20.4 mm |
| COc1ccc(Cc2nnc3n2NC(c2ccc[nH]2)S3)cc1OC (stereo not given) | 12.2 mm | 21.5% | 13.2% | 4.68 mm | 7.64 mm | 21.06% | 4.02 mm | 10.6 mm | 7.33 mm | 11.7 mm | 17.7% | 14.2 mm | 13.3 mm | 12.65% | 4.7 mm | 4.48 mm | 7.6% | 9.12 mm | 13.1 mm | 4.32 mm | zone of inhibition at 20 µg/mL [21]: 7.18 mm; zone of inhibition at 20 µg/mL [22]: 8.12 mm; inhibition in vivo at 20 mg/kg [23]: 15.9%; zone of inhibition at 20 µg/mL [24]: 8.32 mm; zone of inhibition at 30 µg/mL [25]: 12 mm |
| COc1ccc(Cl)c(-c2nnc3n2NC(c2ccco2)S3)c1 (stereo not given) | 13.1 mm | 25.6% | 13.9% | 5.16 mm | 8.61 mm | 23.89% | 4.82 mm | 14.1 mm | 4.82 mm | 8.95 mm | 23.1% | 14.4 mm | 14.2 mm | 12.55% | 5.19 mm | 4.12 mm | 6.24% | 7.13 mm | 14.8 mm | 4.39 mm | zone of inhibition at 20 µg/mL [21]: 7.39 mm; zone of inhibition at 20 µg/mL [22]: 10.3 mm; inhibition in vivo at 20 mg/kg [23]: 18.7%; zone of inhibition at 20 µg/mL [24]: 7.68 mm; zone of inhibition at 30 µg/mL [25]: 13.6 mm |
| COc1ccc(Cc2nnc3sc(-c4cc(O)nc(O)c4)nn23)cc1OC | 11.9 mm | 20.8% | 10.5% | 4.16 mm | 8.93 mm | 23.45% | 4.61 mm | 13.9 mm | 4.63 mm | 8.9 mm | 17.1% | 13.3 mm | 13.1 mm | 14.1% | 3.82 mm | 4.26 mm | 5.71% | 7.84 mm | 13.9 mm | 4.58 mm | zone of inhibition at 20 µg/mL [21]: 8.1 mm; zone of inhibition at 20 µg/mL [22]: 6.82 mm; inhibition in vivo at 20 mg/kg [23]: 12.9%; zone of inhibition at 20 µg/mL [24]: 8.12 mm; zone of inhibition at 30 µg/mL [25]: 13.9 mm |
| COc1ccc2[nH]c(C)c(Cc3nn4c(-c5ccoc5C)nnc4s3)c2c1 | 12.4 mm | 31.2% | 19.7% | 5.14 mm | 9.12 mm | 33.49% | 4.89 mm | 13.3 mm | 4.92 mm | 8.14 mm | 29.4% | 13.8 mm | 14.6 mm | 23.17% | 5.04 mm | 5.12 mm | 9.18% | 9.06 mm | 13.1 mm | 4.6 mm | zone of inhibition at 20 µg/mL [21]: 9.1 mm; zone of inhibition at 20 µg/mL [22]: 9.86 mm; inhibition in vivo at 20 mg/kg [23]: 24.8%; zone of inhibition at 20 µg/mL [24]: 8.38 mm; zone of inhibition at 30 µg/mL [25]: 13.2 mm |
| COc1ccc(Cl)c(-c2nnc3sc(Cc4c[nH]c5ccc(OC)cc45)nn23)c1 | 12.2 mm | 33.9% | 6.1% | 5.38 mm | 8.52 mm | 31.48% | 4.58 mm | 13.7 mm | 4.83 mm | 9.18 mm | 21.4% | 13.2 mm | 12.8 mm | 23.76% | 5.44 mm | 5.1 mm | 13.69% | 10.1 mm | 11.2 mm | 4.76 mm | zone of inhibition at 20 µg/mL [21]: 8.39 mm; zone of inhibition at 20 µg/mL [22]: 9.2 mm; inhibition in vivo at 20 mg/kg [23]: 14.4%; zone of inhibition at 20 µg/mL [24]: 8.79 mm; zone of inhibition at 30 µg/mL [25]: 13.2 mm |
| COc1ccc(Cl)c(-c2nnc3n2NC(c2ccc([N+](=O)[O-])o2)S3)c1 (stereo not given) | 14.5 mm | 24.2% | 15.6% | 5.32 mm | 8.82 mm | 23.45% | 5.2 mm | 14.2 mm | 4.88 mm | 7.36 mm | 21.7% | 15.1 mm | 13.2 mm | 14.1% | 5.58 mm | 5.21 mm | 5.71% | 9.72 mm | 15.2 mm | 5.12 mm | zone of inhibition at 20 µg/mL [21]: 10.1 mm; zone of inhibition at 20 µg/mL [22]: 11.3 mm; inhibition in vivo at 20 mg/kg [23]: 18.5%; zone of inhibition at 20 µg/mL [24]: 8.71 mm; zone of inhibition at 30 µg/mL [25]: 13.6 mm |
